Converted amounts (≈) assume the structure as drawn.
Assays:
Staphylococcus aureus [1] = test: Bacterial challenge for systemic murine infection against Staphylococcus aureus Smith; type: functional
Micrococcus luteus = test: In vitro minimum inhibitory concentration was measured against Micrococcus luteus ATCC 9341 strain.; type: functional
How it was run: (§1)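 Streptococci were tested on brain heart infusion agar plus 20 units/mL catalase, Proteus on Mueller-Hinton with 3% agar, and others on Mueller-Hinton agar. Inocula were 100-fold-diluted overnight cultures, about 3 × 10^4 CFU/spot, read after overnight incubation at 36 °C.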

Enterobacter cloacae [2] = test: In vitro minimum inhibitory concentration was measured against Enterobacter cloacae 5699 strain.; type: functional
Enterobacter cloacae [3] = test: In vitro minimum inhibitory concentration was measured against Enterobacter cloacae p99 (beta lactamase producer) strain.; type: functional
Proteus vulgaris = test: In vitro minimum inhibitory concentration was measured against Proteus vulgaris 1028BC (beta lactamase producer) strain.; type: functional; how it was run: as §1
Enterococcus faecalis = test: In vitro minimum inhibitory concentration was measured against Enterococcus faecalis ATCC 29212 strain.; type: functional; how it was run: as §1
Serratia marcescens [4] = test: In vitro minimum inhibitory concentration was measured against Serratia marcescens 1071(beta lactamase producer) strain.; type: functional; how it was run: as §1
[5] = target: T1, Penicillin-binding protein 1A (Escherichia coli K-12) (UniProt P02918); test: Affinity for penicillin binding protein 1a of Escherichia coli UB1005 (DC0) was evaluated.; parameters: unit not given here
T1 sequence (whole entry): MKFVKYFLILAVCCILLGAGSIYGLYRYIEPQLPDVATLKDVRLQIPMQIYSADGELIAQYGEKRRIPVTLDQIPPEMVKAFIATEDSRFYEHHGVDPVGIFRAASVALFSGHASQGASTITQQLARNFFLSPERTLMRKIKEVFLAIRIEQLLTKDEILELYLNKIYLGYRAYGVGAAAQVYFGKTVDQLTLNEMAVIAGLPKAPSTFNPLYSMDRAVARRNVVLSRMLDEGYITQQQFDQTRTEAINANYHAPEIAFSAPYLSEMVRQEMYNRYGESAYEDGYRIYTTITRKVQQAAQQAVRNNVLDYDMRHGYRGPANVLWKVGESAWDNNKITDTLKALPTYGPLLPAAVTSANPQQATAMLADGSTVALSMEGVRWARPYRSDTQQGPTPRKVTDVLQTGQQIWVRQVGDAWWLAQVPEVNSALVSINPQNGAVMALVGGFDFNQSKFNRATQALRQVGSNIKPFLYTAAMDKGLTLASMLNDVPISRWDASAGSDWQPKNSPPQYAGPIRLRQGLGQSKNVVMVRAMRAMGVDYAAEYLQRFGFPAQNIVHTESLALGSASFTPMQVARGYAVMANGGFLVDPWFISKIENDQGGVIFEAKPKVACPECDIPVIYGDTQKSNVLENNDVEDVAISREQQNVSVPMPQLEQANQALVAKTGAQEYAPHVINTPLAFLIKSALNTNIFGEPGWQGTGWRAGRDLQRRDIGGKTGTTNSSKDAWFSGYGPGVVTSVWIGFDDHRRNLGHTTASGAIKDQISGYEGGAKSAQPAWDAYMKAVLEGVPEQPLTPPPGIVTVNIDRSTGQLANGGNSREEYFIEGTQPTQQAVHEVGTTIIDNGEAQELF
How it was run: (§2)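 Solubilised membranes from sonicated E. coli UB1005 served as the binding-protein source. Binding was read as inhibition of [14C]penicillin G binding.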

Escherichia coli [6] = test: In vitro minimum inhibitory concentration was measured against Escherichia coli TEM-1 (Beta lactamase producer) strain.; type: functional; how it was run: as §1
Staphylococcus aureus [7] = test: In vitro minimum inhibitory concentration was measured against Staphylococcus aureus smith strain.; type: functional
Serratia marcescens [8] = test: Bacterial challenge for systemic murine infection against Serratia marcescens SM; type: functional
How it was run: (§3)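 Mouse protection test in CD1 Swiss albino mice (18-20 g). Mice were infected intraperitoneally with 0.5 mL of diluted bacterial suspension. A single subcutaneous dose at the dorsal neck base was given within 5 min, with doses from 250 to 0.05 mg/kg. Six mice per group were used. ED50 was obtained by the Reed-Muench method.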

Escherichia coli [9] = test: Minimum inhibitory concentration against E. coli UB1005 (DC0)
Pseudomonas aeruginosa [10] = test: Bacterial challenge for systemic murine infection against Pseudomonas aeruginosa 8780; type: functional
How it was run: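 Mouse protection test in CD1 Swiss albino mice (18-20 g) infected intraperitoneally with 0.5 mL of diluted bacterial suspension. Subcutaneous doses (250 to 0.05 mg/kg) were given immediately after infection and again 3 h later. Six mice per group were used. ED50 was obtained by the Reed-Muench method.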

Escherichia coli [11] = test: In vitro minimum inhibitory concentration was measured against Escherichia coli 257 strain.; type: functional; how it was run: as §1
Staphylococcus aureus [12] = test: In vitro minimum inhibitory concentration was measured against Staphylococcus aureus 67-0 (Methicillin resistant) strain.; type: functional
Klebsiella pneumoniae [13] = test: Bacterial challenge for systemic murine infection against Klebsiella pneumoniae A; type: functional; how it was run: as §3
Pseudomonas aeruginosa [14] = test: In vitro minimum inhibitory concentration was measured against Pseudomonas aeruginosa 8780 strain.; type: functional; how it was run: as §1
Escherichia coli [15] = test: In vitro minimum inhibitory concentration was measured against Escherichia coli ATCC 25922 strain.; type: functional; how it was run: as §1
Klebsiella pneumoniae [16] = test: In vitro minimum inhibitory concentration was measured against Klebsiella pneumoniae A strain.; type: functional; how it was run: as §1
Enterobacter cloacae [17] = test: Bacterial challenge for systemic murine infection against Enterobacter cloacae 5699; type: functional; how it was run: as §3
[18] = target: T2, Penicillin-binding protein 1B (Escherichia coli K-12) (UniProt P02919); test: Affinity for penicillin binding protein 1b of Escherichia coli UB1005 (DC0) was evaluated.; parameters: unit not given here; how it was run: as §2
T2 sequence (whole entry): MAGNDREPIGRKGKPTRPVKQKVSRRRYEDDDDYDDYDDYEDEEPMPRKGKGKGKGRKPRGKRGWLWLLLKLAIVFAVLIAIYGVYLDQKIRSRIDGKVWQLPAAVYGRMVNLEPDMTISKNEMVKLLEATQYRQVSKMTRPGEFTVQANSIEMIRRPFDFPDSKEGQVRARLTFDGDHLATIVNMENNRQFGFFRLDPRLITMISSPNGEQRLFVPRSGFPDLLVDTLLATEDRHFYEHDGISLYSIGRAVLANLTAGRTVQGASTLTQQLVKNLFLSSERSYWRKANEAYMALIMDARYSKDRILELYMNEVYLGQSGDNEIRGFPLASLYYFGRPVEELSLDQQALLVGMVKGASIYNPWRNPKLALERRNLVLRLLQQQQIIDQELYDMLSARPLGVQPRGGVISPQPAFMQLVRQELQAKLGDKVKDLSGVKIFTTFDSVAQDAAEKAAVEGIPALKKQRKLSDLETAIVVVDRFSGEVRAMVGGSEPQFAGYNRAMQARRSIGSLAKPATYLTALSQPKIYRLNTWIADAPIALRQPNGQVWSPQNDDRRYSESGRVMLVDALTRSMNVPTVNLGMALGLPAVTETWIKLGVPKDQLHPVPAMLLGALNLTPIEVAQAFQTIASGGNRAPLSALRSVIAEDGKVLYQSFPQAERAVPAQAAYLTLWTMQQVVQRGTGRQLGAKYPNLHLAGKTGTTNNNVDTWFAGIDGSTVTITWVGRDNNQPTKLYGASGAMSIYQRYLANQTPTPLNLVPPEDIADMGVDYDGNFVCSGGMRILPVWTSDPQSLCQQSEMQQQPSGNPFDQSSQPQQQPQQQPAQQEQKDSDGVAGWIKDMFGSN

Streptococcus pneumoniae = test: Bacterial challenge for systemic murine infection against Streptococcus pneumoniae 6301; type: functional

`CO/N=C(\C(=O)N[C@@H]1C(=O)N2C(C(=O)O)=C(CN3CCN(c4cc5c(cc4F)c(=O)c(C(=O)O)cn5C4CC4)CC3)CS[C@H]12)c1csc(N)n1` was tested, and the LD50 (Staphylococcus aureus [1]) was over 8, the MIC (Micrococcus luteus) was 0.125 µg/mL (≈ 0.172 µM) and the MIC (Enterobacter cloacae [2]) was 0.5 µg/mL (≈ 0.688 µM). It also gave an MIC (Enterobacter cloacae [3]) of 0.125 µg/mL (≈ 0.172 µM), an MIC (Proteus vulgaris) of 0.25 µg/mL (≈ 0.344 µM) and an MIC (Enterococcus faecalis) of 4 µg/mL (≈ 5.5 µM). The MIC (Serratia marcescens [4]) was 1 µg/mL (≈ 1.38 µM), the Binding affinity [5] was over 100 and the MIC (Escherichia coli [6]) was 0.25 µg/mL (≈ 0.344 µM). It also gave an MIC (Staphylococcus aureus [7]) of 4 µg/mL (≈ 5.5 µM), an LD50 (Serratia marcescens [8]) of 27 and an MIC (Escherichia coli [9]) of 1 µg/mL (≈ 1.38 µM). The LD50 (Pseudomonas aeruginosa [10]) was over 10000, the MIC (Escherichia coli [11]) was 0.125 µg/mL (≈ 0.172 µM) and the MIC (Staphylococcus aureus [12]) was 8 µg/mL (≈ 11 µM). The LD50 (Klebsiella pneumoniae [13]) was over 10000, the MIC (Pseudomonas aeruginosa [14]) was 8 µg/mL (≈ 11 µM) and the MIC (Escherichia coli [15]) was 0.125 µg/mL (≈ 0.172 µM). For the same compound, the MIC (Klebsiella pneumoniae [16]) was 1 µg/mL (≈ 1.38 µM), the LD50 (Enterobacter cloacae [17]) was 7055 and the Binding affinity [18] was over 100. For the same compound, the LD50 (Streptococcus pneumoniae) was over 10000.
Compound `CO/N=C(\C(=O)N[C@@H]1C(=O)N2C(C(=O)O)=C(COC(C)=O)CS[C@H]12)c1csc(N)n1` [CEFOTAXIME] has an LD50 (Staphylococcus aureus [1]) of 6, an MIC (Micrococcus luteus) of 0.031 µg/mL (≈ 0.0681 µM) and an MIC (Enterobacter cloacae [2]) of 0.125 µg/mL (≈ 0.274 µM). The MIC (Enterobacter cloacae [3]) was 64 µg/mL (≈ 141 µM), the MIC (Proteus vulgaris) was over 128 µg/mL and the MIC (Enterococcus faecalis) was 0.25 µg/mL (≈ 0.549 µM). The MIC (Serratia marcescens [4]) was 32 µg/mL (≈ 70.3 µM), the Binding affinity [5] was 0.1 and the MIC (Escherichia coli [6]) was 0.063 µg/mL (≈ 0.138 µM). The MIC (Staphylococcus aureus [7]) was 2 µg/mL (≈ 4.39 µM), the LD50 (Serratia marcescens [8]) was under 25 and the MIC (Escherichia coli [9]) was 0.031 µg/mL (≈ 0.0681 µM). It also gave an LD50 (Pseudomonas aeruginosa [10]) of over 250, an MIC (Escherichia coli [11]) of 0.031 µg/mL (≈ 0.0681 µM) and an MIC (Staphylococcus aureus [12]) of over 128 µg/mL. The LD50 (Klebsiella pneumoniae [13]) was 45, the MIC (Pseudomonas aeruginosa [14]) was 16 µg/mL (≈ 35.1 µM) and the MIC (Escherichia coli [15]) was 0.063 µg/mL (≈ 0.138 µM). For the same compound, the MIC (Klebsiella pneumoniae [16]) was 0.031 µg/mL (≈ 0.0681 µM), the LD50 (Enterobacter cloacae [17]) was 50 and the Binding affinity [18] was 0.5. It also gave an LD50 (Streptococcus pneumoniae) of 69.
